Among the data in the RNAGym collection of RNA variant scans (doi:10.1126/science.aae0568) are yeast fitness values, retold here.

This sample holds only a part of the variants without activity. Some results are limits rather than exact numbers.

First the molecules themselves.
B1: tRNA (parent)
chain: GUUCCGUUGGCGUAAUGGUAACGCGUCUCCCUCCUAAGGAGAAGACUGCGGGUUCGAGUCCCGUACGGAACG

In this series the parent is B1. Put plainly: yeast fitness relative to wild type (ratio to wild type); higher = fitter; tRNA-Arg(CCU), competitive growth, 37 C, YPD. In short, it runs like this: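 Variants of the tRNA-Arg(CCU) gene, chemically synthesised with a 3% per-site mutation rate at 69 sites, were placed at the native genomic locus in Saccharomyces cerevisiae. The pooled strains were competed in YPD at 37°C for 24 hours in six parallel replicates. Gene amplicons from the start population and from each end population were read by 100-nucleotide paired-end sequencing. Darwinian fitness relative to wild type came from changes in genotype frequencies; genotypes needed ≥ 100 starting reads, and estimates < 0.5 were set to 0.5.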
With GUUCCGUUGGCGUAAUGGUAACGCGUCUCCCUCCCAAGGAGAAGACUGCAGGUUCGAGUCCCGUACGGAACG [U35C G50A], the yeast fitness is 0.927.

Take GUUCCGUUGGCGUAAUGGUAACGCGUCUCCCUCCCAAGGAGAAGACUGCCGGUUCGAGUCCCGUACGGAACG [U35C G50C]: the yeast fitness worked out at 0.703. Consider GUUCCGUUGGCGUAAUGGUAACGCGUCUCCCUCCCAAGGAGAAGAAUGAGGGUUCGAGUCCCGUACGGAACG [U35C C46A C49A], for which the yeast fitness is not above 0.5. Turning to GUUCCGUUGGCGUAAUGGUAACGCGUCUCCCUCCCAAGAAGAAGACUGCGGGAUCGAGUCCCGUACGGAACG [U35C G39A U53A], the yeast fitness was 0.567.

Turning to GUUCCGUUGGCGUAAUGGUAACGCGUCUCCCUCCUCAGGGGAAGAUUGCGGGUUCGAGUCCCGUACGGAACG [A36C A40G C46U], the yeast fitness stood at 0.569. Turning to GUUCCGUUGGCGUAAUGGUAACGCGUCUCCCUCCGAAGGAGAAGACUGCGGAUUCGAGUCCCGUACGGAACG [U35G G52A], the yeast fitness is not above 0.5. For GUUCCGUUGGCGUAAUGGUAACGCGUCUCCCUCCUCAGGAGUGGACUGCGGGUUCGAGUCCCCUACGGAACG [A36C A42U A43G G63C] the value was 0.509; for GUUCCGUUGGCGUAAUGGUAACGCGUCUCCCUCCCAAGGAGAAGACUGCCGGUACGAGUCCCGUACGGAACG [U35C G50C U54A], not above 0.5. For GUUCCGUUGGCGUAAUGGUAACGCGUCUCCCUCCUCAGGAGAAGCCUACGGGUUCGAGUCCCGUACGGAACG [A36C A45C G48A], the yeast fitness was not above 0.5.

In the case of GUUCCGUUGGCGUAAUGGUAACGCGUCUCCCUCCCAAGGAGAAGACUGCGGGUUCGAGUCCCGUACGUAACG [U35C G68U], the yeast fitness worked out at 0.657.

Regarding GUUCCGUUGGCGUAAUGGUAACGCGUCUCCCUCCCAAGGAGAAGACUGCGGGUUCGAGUCCCGUACGAAACG [U35C G68A], the yeast fitness amounted to 0.67. In the case of GUUCCGUUGGCGUAAUGGUAACGCGUCUCCCUCCCAAGGAGAAGACUGCGGGUUCGAGUCCCGUACGCAACG [U35C G68C], the yeast fitness worked out at 0.644. Regarding GUUCCGUUGGCGUAAUGGUAACGCGUCUCCCUCCGAAGGAGAAGACUGCGAGUUCGAGUCCCGUACGGAACG [U35G G51A], the yeast fitness was determined as 0.634. For the variant GUUCCGUUGGCGUAAUGGUAACGCGUCUCCCUCCCAAGGAGAAGACUGCAGGUUUGAGUCCCGUACGGAACG [U35C G50A C55U], the yeast fitness is not above 0.5. GUUCCGUUGGCGUAAUGGUAACGCGUCUCCCUCCGAAGGCGAAGACUGCGGGUUCGAGUCCCGUACGGAACG [U35G A40C]: the yeast fitness was determined as 0.682. As to GUUCCGUUGGCGUAAUGGUAACGCGUCUCCCUCCCAAGGAGAAGACUGCGGGUUCGAGUCCCAUACGGAACG [U35C G63A], the yeast fitness stood at 0.614. GUUCCGUUGGCGUAAUGGUAACGCGUCUCCCUCCUCUGGAGAAGACUGCGGGUUCGAGUCCCGUACGGAACG [A36C A37U]: the yeast fitness was not above 0.5. For GUUCCGUUGGCGUAAUGGUAACGCGUCUCCCUCCUCGGGAGAAGACUGCGGGUUCGAGUCCCGUACGGAACG [A36C A37G], the yeast fitness came to 0.611.

GUUCCGUUGGCGUAAUGGUAACGCGUCUCCCUCCGAAGGAGAAGACUGCGGGUUCGAGUCCCGUACAGAACG [U35G G67A]: the yeast fitness is 0.616. As for GUUCCGUUGGCGUAAUGGUAACGCGUCUCCCUCCGAAGGAGAAGACUGCGGGGUCGAGUCCCGUACGGAACG [U35G U53G], the yeast fitness stood at 0.592.

Turning to GUUCCGUUGGCGUAAUGGUAACGCGUCUCCCUCCGAAGGAGAAGACUGCGGGUUCGAGUCCCGCACGGCACG [U35G U64C A69C], the yeast fitness is not above 0.5. Consider GUUCCGUUGGCGUAAUGGUAACGCGUCUCCCUCCCAAGGAGAAAACUGCGGGUUCGUGUCCCGUAGGGAACG [U35C G44A A57U C66G], for which the yeast fitness was not above 0.5. For GUUCCGUUGGCGUAAUGGUAACGCGUCUCCCUCCGAAGGAGAAGACUGAGGGUUCGAGUCCCGUACGGAACG [U35G C49A] the value was 0.595; for GUUCCGUUGGCGUAAUGGUAACGCGUCUCCCUCCUCUGGAGAAGACUGCCGGUUCGAGUCCCGUAUGGAACG [A36C A37U G50C C66U], 0.56. Turning to GUUCCGUUGGCGUAAUGGUAACGCGUCUCCCUCCGAAGGAGAGGACUGCGGGUUCGAGUCCCGUACGGAACG [U35G A43G], the yeast fitness worked out at 0.725. For GUUCCGUUGGCGUAAUGGUAACGCGUCUCCCUCCUCCGGAGAAGACUGCGGGGUCGAGUCCCGUAUGGACCG [A36C A37C U53G C66U A70C] the value was 0.531; for GUUCCGUUGGCGUAAUGGUAACGCGUCUCCCUCCCAAGAAGAAGACUGCGGGUUCGAGUCCCGUACGGAACG [U35C G39A], 0.886; for GUUCCGUUGGCGUAAUGGUAACGCGUCUCCCUCCCAAGGAGAAGACUGCGGAUUCGAGUCCCGUACGGAACG [U35C G52A], 0.658. Regarding GUUCCGUUGGCGUAAUGGUAACGCGUCUCCCUCCGAAGGAGAAGACUGCGGGUUCGAGUCCCAUACGGAACG [U35G G63A], the yeast fitness was 0.7. As to GUUCCGUUGGCGUAAUGGUAACGCGUCUCCCUCCGAAGGAGAAGACUGCGGGUUCGAGUCCCGUACGGCACG [U35G A69C], the yeast fitness amounted to 0.592. Take GUUCCGUUGGCGUAAUGGUAACGCGUCUCCCUCCCAAGGAGAAGACUGCGGGUUCGAGUGCCGUACGGAACG [U35C C60G]: the yeast fitness came to 0.602. For the variant GUUCCGUUGGCGUAAUGGUAACGCGUCUCCCUCCGAAGGAGAAGACUGCGGGUUCGAGUCCCGUACGGACCG [U35G A70C], the yeast fitness turned out to be 0.711. In the case of GUUCCGUUGGCGUAAUGGUAACGCGUCUCCCUCCUCAGGAGAAGCCUGCGGGUACGCGUCCCGUACGGAACG [A36C A45C U54A A57C], the yeast fitness was found to be 0.538.

For GUUCCGUUGGCGUAAUGGUAACGCGUCUCCCUCCCAAGGAGAAGACUGCGGGAUCGAGUCCCGUACGGAACG [U35C U53A], the yeast fitness amounted to 0.56. For GUUCCGUUGGCGUAAUGGUAACGCGUCUCCCUCCUCGGGAGAAGACUGCGGGUUCAAGUCCCGUACGGAACG [A36C A37G G56A] the value was not above 0.5; for GUUCCGUUGGCGUAAUGGUAACGCGUCUCCCUCCCAAGGAGAAGAAUGCGGGUUCGAGUCCCGUACGGAUCG [U35C C46A A70U], 0.767; for GUUCCGUUGGCGUAAUGGUAACGCGUCUCCCUCCGAAGGAGAAAACUGCGGGUUCGAGUCCCGUACGGAACG [U35G G44A], 0.509. As to GUUCCGUUGGCGUAAUGGUAACGCGUCUCCCUCCGAAGGAGAAGACUGCGAGUUCGAGUCCCGUCCGGAACG [U35G G51A A65C], the yeast fitness is 0.622.
